Results from article PMC4476059 (Cell, 2015).

Tests used:
Type in all cases: cell-based
[1] = target: T1, full-length wild-type LPA1 (Homo sapiens, UniProt Q92633); experiment: Ca2+ mobilization assay in B103 cells expressing full-length wild-type LPA1; settings: read-out: EC50, Ca2+ mobilization assay; B103 cells heterologously expressing full-length wild-type LPA1; normalized to 3 μM 1-oleoyl-LPA (Figure 6D)
[2] = target: T1, full-length wild-type LPA1; experiment: cAMP assay; settings: read-out: EC50, cAMP assay; B103 cells expressing full-length wild-type LPA1; 10 μM forskolin; n=2 (Figure 6D)
LPA1 [3] = target: T2, LPA1 (Homo sapiens, UniProt Q92633); experiment: Neurite retraction assay in B103 cells expressing LPA1; settings: stable cell line expressing LPA1, 15 min treatment
T2 sequence (Q92633 whole entry): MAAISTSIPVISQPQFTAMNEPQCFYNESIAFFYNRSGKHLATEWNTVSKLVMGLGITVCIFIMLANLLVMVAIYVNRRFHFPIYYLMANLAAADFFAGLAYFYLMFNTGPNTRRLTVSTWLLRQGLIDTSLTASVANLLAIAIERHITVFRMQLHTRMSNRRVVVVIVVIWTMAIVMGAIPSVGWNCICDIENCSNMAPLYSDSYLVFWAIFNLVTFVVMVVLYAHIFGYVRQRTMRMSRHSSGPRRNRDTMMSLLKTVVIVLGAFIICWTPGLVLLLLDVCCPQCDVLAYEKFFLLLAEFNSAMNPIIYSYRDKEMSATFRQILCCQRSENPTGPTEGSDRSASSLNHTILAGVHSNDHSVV
In short: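 B103 rat neuroblastoma stable line carrying HA-tagged full-length human LPA1 (G418-selected, sorted for high anti-HA staining), serum-starved overnight in FreeStyle 293 medium. Cells were given ligands for 15 min at 37°C, washed, and fixed in 2% paraformaldehyde. Under the microscope, round cells lacking neurite extensions were counted and expressed as a percentage of observed cells.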

LPA1 [4] = target: T2, LPA1; experiment: F-actin stress fiber formation assay in B103 cells expressing LPA1; settings: 15 min treatment
In short: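 Rat neuroblastoma B103 cells stably expressing HA-tagged full-length human LPA1 (G418 selection, FACS-sorted for high anti-HA signal), starved overnight in FreeStyle 293 medium, then exposed to ligands for 15 min at 37°C. Cells were fixed with 2% paraformaldehyde, washed with 0.3% Triton X-100 in PBS, stained with 1 μg/mL rhodamine-phalloidin for 30 min at room temperature, and imaged by confocal microscopy.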

T1 sequence (Q92633 whole entry): as above

EC50 [1]	EC50 [2]	Structure (SMILES)	Neurite retraction (cell morphology change mediated by LPA1) (LPA1 [3])	F-actin stress fiber formation (LPA1 [4])
1120 ± 1480 nM	–	CCCCC/C=C\C/C=C\C/C=C\C/C=C\CCCC(=O)OC[C@@H](O)COP(=O)(O)O [1-ALPA, 1-arachidonoyl-LPA]	–	–
146 ± 74 nM	0.345 ± 0.202 nM	CCCCCCCC/C=C\CCCCCCCC(=O)OCC(O)COP(=O)(O)O (centres unmarked) [LPA 18:1 sn1, 1-oleoyl-LPA]	–	–
–	–	CCCCC/C=C\C/C=C\C/C=C\C/C=C\CCCC(=O)NCCOP(=O)(O)O [pAEA]	robust activation	activated
